Target: T1, human Gal-4C (Homo sapiens, UniProt P56470)
T1 sequence (P56470 179-323): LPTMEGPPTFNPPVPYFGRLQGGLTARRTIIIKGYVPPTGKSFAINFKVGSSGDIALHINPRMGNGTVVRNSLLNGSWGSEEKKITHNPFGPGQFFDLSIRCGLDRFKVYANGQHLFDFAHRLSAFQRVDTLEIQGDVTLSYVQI
Assay: Competitive solid-phase assay: Gal-4C binding to immobilized asialofetuin
In short: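 Human Gal-4C (residues 179–323, C-terminal His-tag, E. coli BL21) at 60 μg/ml final was preincubated 2 h at 37 °C with serially diluted glycan inhibitors; lactose was the reference. Mixtures went onto wells coated overnight at 4 °C with 10 µg/ml ASF (carbonate, pH 9.6) and BSA-blocked, for 2 h at 37 °C. Detection: biotinylated anti-Gal-4, HRP-streptavidin, TMB, A450. Values are means ± SEM from a representative of three experiments.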

IC50: 7 mM
Compound: OC[C@H]1O[C@@H](O[C@H]2[C@H](O)[C@@H](O)C(O)O[C@@H]2CO)[C@H](O)[C@@H](O)[C@H]1O (mixture of isomers) [lactose]

Source: PMC11362799 (The Journal of Biological Chemistry, 2024)
